Assays:
[1] = system: metallo-β-lactamase VIM-2 (Pseudomonas aeruginosa); experiment: Inhibition of VIM-2 (unknown origin) expressed in Escherichia coli BL21(DE3) assessed as substrate hydrolysis at 200 uM by UV-Vis spectrophotometric analysis relative to control
[2] = system: metallo-β-lactamase VIM-2 (Pseudomonas aeruginosa); experiment: Inhibition of VIM-2 (unknown origin) expressed in Escherichia coli BL21(DE3) assessed as substrate hydrolysis at 100 uM by UV-Vis spectrophotometric analysis relative to control
[3] = system: metallo-β-lactamase VIM-4 (Pseudomonas aeruginosa); experiment: Inhibition of VIM-4 (unknown origin) expressed in Escherichia coli BL21(DE3) assessed as substrate hydrolysis at 100 uM by UV-Vis spectrophotometric analysis relative to control
[4] = system: metallo-β-lactamase VIM-4 (Pseudomonas aeruginosa); experiment: Inhibition of VIM-4 (unknown origin) expressed in Escherichia coli BL21(DE3) assessed as substrate hydrolysis at 200 uM by UV-Vis spectrophotometric analysis relative to control
[5] = molecular target: Metallo-beta-lactamase type 2 (Bacteria) (UniProt C7C422); experiment: Inhibition of NDM1 (unknown origin) expressed in Escherichia coli BL21(DE3) assessed as substrate hydrolysis at 100 uM by UV-Vis spectrophotometric analysis relative to control
In short: (§1)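 Single-point screen at 100 or 200 µM inhibitor against purified MBL (1–70 nM) with 150 µM imipenem or meropenem reporter substrate, 50 mM HEPES pH 7.5, 30 °C. Initial hydrolysis rate read by absorbance at 300 nm and compared with the uninhibited reaction. Triplicate.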

[6] = molecular target: Metallo-beta-lactamase type 2 (Bacteria) (UniProt C7C422); experiment: Inhibition of NDM1 (unknown origin) expressed in Escherichia coli BL21(DE3) assessed as substrate hydrolysis at 200 uM by UV-Vis spectrophotometric analysis relative to control
In short: as §1

[7] = system: metallo-β-lactamase IMP-1 (Pseudomonas aeruginosa); experiment: Inhibition of IMP1 (unknown origin) expressed in Escherichia coli BL21(DE3) assessed as substrate hydrolysis at 100 uM by UV-Vis spectrophotometric analysis relative to control
[8] = molecular target: Metallo-beta-lactamase type 2 (Bacteria, UniProt C7C422); experiment: Binding affinity to NDM1 (unknown origin) expressed in Escherichia coli BL21(DE3) assessed as inhibition constant by measuring rate of substrate hydrolysis by UV-Vis spectrophotometric analysis; settings: read-out: Ki
In short: (§2)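 Purified MBL (1–70 nM) with 150 µM imipenem or meropenem as reporter substrate, 50 mM HEPES pH 7.5, 30 °C. Hydrolysis followed by absorbance at 300 nm without and with inhibitor (0.5 µM–1 mM). Ki from the slope of v0/vi vs [I] under a competitive model, or from Dixon plots varying inhibitor and substrate. […] Triplicate, mean ± SD.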

[9] = Binding affinity to VIM-4 (unknown origin) expressed in Escherichia coli BL21(DE3) assessed as inhibition constant by measuring rate of substrate hydrolysis by UV-Vis spectrophotometric analysis
In short: as §2

[10] = system: metallo-β-lactamase IMP-1 (Pseudomonas aeruginosa); experiment: Inhibition of IMP1 (unknown origin) expressed in Escherichia coli BL21(DE3) assessed as substrate hydrolysis at 200 uM by UV-Vis spectrophotometric analysis relative to control
[11] = molecular target: Beta-lactamase VIM-1 (Bacteria, UniProt Q8GDC1); experiment: Binding affinity to VIM-1 (unknown origin) expressed in Escherichia coli BL21(DE3) assessed as inhibition constant by measuring rate of substrate hydrolysis by UV-Vis spectrophotometric analysis
In short: as §2

[12] = Binding affinity to IMP1 (unknown origin) expressed in Escherichia coli BL21(DE3) assessed as inhibition constant by measuring rate of substrate hydrolysis by UV-Vis spectrophotometric analysis; settings: read-out: Ki
In short: as §2

[13] = system: Klebsiella pneumoniae; experiment: Antimicrobial synergistic activity against blaVIM-4-producing multidrug-resistant Klebsiella pneumoniae VA416/02 clinical isolate assessed as meropenem MIC at 32 ug/ml by CLSI based broth microdilution method (reference value: 16 ug/ml); type: functional; settings: dose 32 µg/ml
[14] = system: Klebsiella pneumoniae; experiment: Antimicrobial synergistic activity against blaVIM-1-producing multidrug-resistant Klebsiella pneumoniae 7023 clinical isolate assessed as meropenem MIC at 32 ug/ml by CLSI based broth microdilution method (reference value: 16 ug/ml); type: functional; settings: dose 32 µg/ml
[15] = system: Escherichia coli; experiment: Synergistic antimicrobial activity against blaNDM-1-producing multidrug-resistant Escherichia coli SI-004M clinical isolate assessed as meropenem MIC at 32 ug/ml by CLSI based microdilution method (reference value: 64 ug/ml); type: functional; settings: dose 32 µg/ml
[16] = Binding affinity to VIM-2 (unknown origin) expressed in Escherichia coli BL21(DE3) assessed as inhibition constant by measuring rate of substrate hydrolysis by UV-Vis spectrophotometric analysis
In short: as §2

Chain of Metallo-beta-lactamase type 2 (C7C422 whole entry): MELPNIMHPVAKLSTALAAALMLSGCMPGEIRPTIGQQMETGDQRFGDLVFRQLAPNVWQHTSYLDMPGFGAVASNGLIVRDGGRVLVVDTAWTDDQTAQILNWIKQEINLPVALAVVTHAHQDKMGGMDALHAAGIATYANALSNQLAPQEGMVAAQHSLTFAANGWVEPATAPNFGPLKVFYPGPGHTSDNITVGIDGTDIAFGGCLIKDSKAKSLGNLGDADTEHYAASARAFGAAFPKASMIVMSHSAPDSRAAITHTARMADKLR
Chain of Metallo-beta-lactamase type 2 (Bacteria) (C7C422 whole entry): as above

Row | Compound | inhibition [1] | inhibition [2] | inhibition [3] | inhibition [4] | inhibition [5] | inhibition [6] | inhibition [7] | inhibition [10] | Ki [8] | Ki [9] | Ki [11] | Ki [12] | MIC [13] | MIC [14] | MIC [15] | Ki [16]
1 | CC(Cn1c(-c2ccccc2)n[nH]c1=S)c1ccccc1 (configuration not stated) | < 50% | < 30% | < 30% | < 50% | < 30% | < 50% | 55% | – | – | – | – | – | – | – | – | –
2 | Oc1ccc(CCn2c(-c3ccccc3-c3ccccc3)n[nH]c2=S)c(O)c1 | – | 35% | – | – | – | – | < 30% | < 50% | 15200 nM | 60000 nM | 27000 nM | – | – | – | – | –
3 | S=c1[nH]nc(-c2cc(Cl)cc(Cl)c2)n1/N=C/c1ccc(OCc2ccccc2)cc1 | – | < 30% | – | – | – | – | – | – | – | 600 nM | – | 100 nM | – | – | – | –
4 | COc1ccc(O)c(-c2n[nH]c(=S)n2[C@@H]2C[C@H]2c2ccccc2)c1 | – | 41% | – | – | – | – | – | – | 9500 nM | 2500 nM | 2200 nM | 4600 nM | 2 µg/mL | 4 µg/mL | 32 µg/mL | –
5 | Oc1ccc(CCn2c(-c3cc(-c4ccccc4)ccc3O)n[nH]c2=S)c(O)c1 | – | – | – | – | 38% | – | 44% | – | – | 850 nM | 760 nM | – | 2 µg/mL | 1 µg/mL | 64 µg/mL | 1900 nM
6 | COc1ccc(O)c(-c2n[nH]c(=S)n2CCc2ccc(O)cc2)c1 | – | – | – | – | < 30% | < 50% | < 30% | < 50% | – | 1900 nM | 1600 nM | – | 2 µg/mL | 2 µg/mL | – | 3900 nM
7 | Oc1cccc(CCn2c(-c3cccc(-c4ccccc4)c3)n[nH]c2=S)c1O | – | – | – | – | – | – | – | – | 22400 nM | 800 nM | 700 nM | 20000 nM | 4 µg/mL | 16 µg/mL | 32 µg/mL | 1800 nM
8 | S=c1[nH]nc(-c2ccccc2)n1CCc1ccccc1 | < 50% | < 30% | – | – | < 30% | < 50% | < 30% | < 50% | – | 2100 nM | 3200 nM | – | 2 µg/mL | 2 µg/mL | 64 µg/mL | –
9 | O=C1OC(Cn2c(-c3ccc(-c4ccccc4)cc3)n[nH]c2=S)c2ccccc21 (configuration not stated) | < 50% | < 30% | – | – | < 30% | < 50% | 48% | – | – | – | – | – | – | – | – | –
10 | O=C(O)c1ccc(-n2c(S)nnc2-c2ccccc2)cc1 | – | – | – | – | < 30% | – | – | – | – | – | – | – | – | – | – | –

More lines, main results first:

Row | inhibition [1] | inhibition [2] | inhibition [3] | inhibition [4] | inhibition [5] | inhibition [6] | inhibition [7] | inhibition [10] | Compound | Ki [8] | Ki [9] | Ki [11] | Ki [12] | MIC [13] | MIC [14] | MIC [15] | Ki [16]
11 | < 50% | < 30% | – | – | < 30% | < 50% | – | – | Oc1ccc(CCn2c(-c3ccc4ccccc4c3)n[nH]c2=S)cc1 | – | 3200 nM | 3300 nM | 24000 nM | – | – | – | –
12 | < 50% | < 30% | < 30% | < 50% | 69% | – | < 30% | < 50% | S=c1[nH]nc(-c2cccc(-c3ccccc3)c2)n1[C@@H]1C[C@H]1c1ccccc1 | – | – | – | – | – | – | – | –
13 | < 50% | < 30% | < 30% | < 50% | < 30% | < 50% | < 30% | < 50% | S=c1[nH]nc(-c2ccc3ccccc3c2)n1CCc1ccccc1 | – | – | 3700 nM | – | – | – | – | –
14 | < 50% | < 30% | – | – | < 30% | < 50% | < 30% | < 50% | Cc1ccccc1CCn1c(-c2ccccc2)n[nH]c1=S | – | – | – | – | – | – | – | –
15 | < 50% | < 30% | – | – | < 30% | < 50% | 35% | – | COc1ccc(O)c(-c2n[nH]c(=S)n2CCc2ccc(OCc3ccccc3)cc2)c1 | – | 540 nM | 11100 nM | – | – | – | – | –

Source: ChEMBL document CHEMBL5325390, “1,2,4-Triazole-3-thione analogues with an arylakyl group at position 4 as metallo-β-lactamase inhibitors” (Bioorg Med Chem, 2022)
